Laboratory results as given in ChEMBL document CHEMBL1157810, “Synthesis and evaluation of nitric oxide-releasing derivatives of farnesylthiosalicylic acid as anti-tumor agents” (Bioorg Med Chem, 2010).
Calls of active or inactive are those of the source. The calls are words filed in the database; no cut-off is given here.

Tests used:
MDA-MB-231 [1] = assay: Cytotoxicity against human MDA-MB-231 cells after 48 hrs by MTT assay; type: functional, cell-based; settings: MDA-MB-231, 48 h
How it was run: (§1)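 Cells at 5–10 × 10³/well grown overnight in RPMI-1640, then exposed in triplicate to a concentration series for 48 h. MTT (1 mg/mL) added for the final 4 h, formazan dissolved in DMSO, read at 570 nm against 595 nm reference. Untreated cells served as negative control, 1% Triton-treated cells as positive control. Inhibition calculated relative to negative-control OD. IC50 taken as concentration giving 50% growth inhibition.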

U-251 [2] = assay: Induction of NO production in human U251 cells at 100 uM after 30 to 300 mins by Griess assay; type: functional, cell-based
How it was run: (§2)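 Cells treated with compound at 100 µM. Nitrate/nitrite in cell lysates measured by Griess reaction at 540 nm over 30–300 min and quantified from a sodium nitrate standard curve. Diluent-treated cells gave background. Reported values are means of two experiments at 240 min post-treatment.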

[3] = Cytotoxicity against human U87 cells after 48 hrs by MTT assay; type: functional, cell-based, U-87MG ATCC; settings: U-87 MG; how it was run: as §1
MDA-MB-231 [4] = assay: Induction of NO production in human MDA-MB-231 cells at 100 uM after 30 to 300 mins by Griess assay; type: functional, cell-based; how it was run: as §2
U-87MG ATCC = assay: Induction of NO production in human U87 cells at 100 uM after 30 to 300 mins by Griess assay; type: functional, cell-based; how it was run: as §2
SGC-7901 [5] = assay: Cytotoxicity against human SGC7901 cells after 48 hrs by MTT assay; type: functional, cell-based; settings: SGC-7901, 48 h; how it was run: as §1
MCF7 [6] = assay: Induction of NO production in human MCF7 cells at 100 uM after 30 to 300 mins by Griess assay; type: functional, cell-based; how it was run: as §2
U-251 [7] = assay: Cytotoxicity against human U251 cells after 48 hrs by MTT assay; type: functional, cell-based; settings: U-251, 48 h; how it was run: as §1
MCF7 [8] = assay: Cytotoxicity against human MCF7 cells after 48 hrs by MTT assay; type: functional, cell-based; settings: MCF7, 48 h; how it was run: as §1
SGC-7901 [9] = assay: Induction of NO production in human SGC7901 cells at 100 uM after 30 to 300 mins by Griess assay; type: functional, cell-based; how it was run: as §2
MDA-MB-231 [10] = assay: Inhibition of Ras activation in human MDA-MB-231 cells assessed as reduction in phosphorylated Raf levels at 5 uM after 8 hrs by Western blot; type: cell-based
How it was run: (§3)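 MDA-MB-231 cells at 1.5 × 10⁵/mL exposed to 1 or 5 µM compound or vehicle for 8 h, then harvested and lysed. Lysates resolved by SDS–PAGE and immunoblotted with antibodies to phospho-Akt (Ser473), phospho-ERK (Thr202/Tyr204), phospho-Raf (Ser259), total Akt, total ERK and β-actin. Detection by HRP-conjugated secondary antibodies and enhanced chemiluminescence. Blots representative of two experiments.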

MDA-MB-231 [11] = assay: Inhibition of Ras activation in human MDA-MB-231 cells assessed as reduction in phosphorylated Akt levels at 5 uM after 8 hrs by Western blot; type: cell-based; how it was run: as §3
MDA-MB-231 [12] = assay: Inhibition of Ras activation in human MDA-MB-231 cells assessed as reduction in phosphorylated ERK levels at 5 uM after 8 hrs by Western blot; type: cell-based; how it was run: as §3
MDA-MB-231 [13] = assay: Ratio of IC50 for sorafenib to IC50 for drug for cytotoxicity against human MDA-MB-231 cells after 48 hrs by MTT assay; type: functional
MDA-MB-231 [14] = assay: Ratio of IC50 for FTA to IC50 for drug for cytotoxicity against human MDA-MB-231 cells after 48 hrs by MTT assay; type: functional
MDA-MB-231 [15] = assay: Cytotoxicity against human MDA-MB-231 cells after 24 hrs by MTT assay in presence of hemoglobin
MDA-MB-231 [16] = assay: Induction of NO production in human MDA-MB-231 cells at 100 uM after 30 to 300 mins by Griess assay in presence of hemoglobin; type: functional, cell-based
How it was run: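 MDA-MB-231 cells (5 × 10⁶/well) were treated in triplicate with 100 µM compound […], harvested and lysed. Lysates were mixed with Griess reagent for 30–300 min and absorbance read at 540 nm. Nitrate/nitrite was quantified against a sodium nitrate standard curve, with diluent-treated cells as background.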

Row | SMILES | IC50 (MDA-MB-231 [1]) [µM] | Activity (U-251 [2]) | IC50 [3] [µM] | Activity (MDA-MB-231 [4]) | Activity (U-87MG ATCC) | IC50 (SGC-7901 [5]) [µM] | Activity (MCF7 [6]) | IC50 (U-251 [7]) [µM] | IC50 (MCF7 [8]) [µM] | Activity (SGC-7901 [9]) | Activity (MDA-MB-231 [10]) | Activity (MDA-MB-231 [11]) | Activity (MDA-MB-231 [12]) | Ratio IC50 (MDA-MB-231 [13]) | Ratio IC50 (MDA-MB-231 [14]) | Activity (MDA-MB-231 [15]) | Activity (MDA-MB-231 [16])
1 | CC(C)=CCC/C(C)=C/CC/C(C)=C/CSc1ccccc1C(=O)NCC(=O)OCCOCCOc1no[n+]([O-])c1S(=O)(=O)c1ccccc1 | 2.41 | Active | 7.34 | Active | Active | 19.5 | Active | 8.58 | 6.59 | Active | – | – | – | – | – | – | –
2 | O=S(=O)(c1ccccc1)c1c(OCC#CCO)no[n+]1[O-] | 6.97 | – | – | – | – | – | – | – | – | – | – | – | – | – | – | – | –
3 | CC(C)=CCC/C(C)=C/CC/C(C)=C/CSc1ccccc1C(=O)O [SALIRASIB] | 51.2 | – | 54 | – | – | 37.7 | – | 46.9 | 46.8 | – | inactive | inactive | inactive | – | – | – | –
4 | CC(C)=CCC/C(C)=C/CC/C(C)=C/CSc1ccccc1C(=O)N1CCC[C@H]1C(=O)OC(C)CCOc1no[n+]([O-])c1S(=O)(=O)c1ccccc1 (stereo partly drawn) | 1.54 | – | 8.47 | – | – | 13.9 | – | 7.93 | 6.5 | – | – | – | – | – | – | – | –
5 | CC(C)=CCC/C(C)=C/CC/C(C)=C/CSc1ccccc1C(=O)NCC(=O)OCC#CCOc1no[n+]([O-])c1S(=O)(=O)c1ccccc1 | 7.23 | Active | 14.8 | Active | Active | 11.4 | Active | 11.7 | 6.91 | Active | – | – | – | – | – | – | –
6 | CC(C)=CCC/C(C)=C/CC/C(C)=C/CSc1ccccc1C(=O)N1CCC[C@H]1C(=O)OCCCCOc1no[n+]([O-])c1S(=O)(=O)c1ccccc1 | 3.14 | – | 9 | – | – | 22.5 | – | 6.99 | 7.47 | – | – | – | – | – | – | – | –
7 | CC(C)=CCC/C(C)=C/CC/C(C)=C/CSc1ccccc1C(=O)N[C@@H](C)C(=O)OCC#CCOc1no[n+]([O-])c1S(=O)(=O)c1ccccc1 | 1.01 | – | 5.18 | – | – | 11.4 | – | 7.31 | 5.03 | – | – | – | – | – | – | – | –
8 | CC(C)=CCC/C(C)=C/CC/C(C)=C/CSc1ccccc1C(=O)N[C@@H](Cc1ccccc1)C(=O)OC(C)CCOc1no[n+]([O-])c1S(=O)(=O)c1ccccc1 (stereo partly drawn) | > 50 | Active | > 50 | Active | Active | > 50 | Active | > 50 | > 50 | Active | – | – | – | – | – | – | –
9 | O=S(=O)(c1ccccc1)c1c(OCCOCCO)no[n+]1[O-] | 20.5 | – | – | – | – | – | – | – | – | – | – | – | – | – | – | – | –
10 | CC(C)=CCC/C(C)=C/CC/C(C)=C/CSc1ccccc1C(=O)N[C@@H](C)C(=O)OCCCCOc1no[n+]([O-])c1S(=O)(=O)c1ccccc1 | > 50 | – | 26.4 | – | – | 44.6 | – | 7.95 | 8.68 | – | – | – | – | – | – | – | –
11 | CC(C)=CCC/C(C)=C/CC/C(C)=C/CSc1ccccc1C(=O)N1CCC[C@H]1C(=O)OCCOCCOc1no[n+]([O-])c1S(=O)(=O)c1ccccc1 | 3.16 | Active | 12.9 | Active | Active | 7.86 | Active | 4.83 | 8.77 | Active | – | – | – | – | – | – | –
12 | CC(C)=CCC/C(C)=C/CC/C(C)=C/CSc1ccccc1C(=O)N1CCC[C@H]1C(=O)OCC#CCOc1no[n+]([O-])c1S(=O)(=O)c1ccccc1 | 1.07 | Active | 13.5 | Active | Active | 7.35 | Active | 3.56 | 5.49 | Active | – | – | – | 4 | 50 | – | –
13 | CC(C)=CCC/C(C)=C/CC/C(C)=C/CSc1ccccc1C(=O)N[C@@H](C)C(=O)OCCOCCOc1no[n+]([O-])c1S(=O)(=O)c1ccccc1 | 4.21 | Active | 18.1 | Active | Active | 11.3 | Active | 8.04 | 7.68 | Active | Active | Active | Active | – | – | inactive | inactive
14 | CC(C)=CCC/C(C)=C/CC/C(C)=C/CSc1ccccc1C(=O)NCC(=O)OCCCCOc1no[n+]([O-])c1S(=O)(=O)c1ccccc1 | 9.99 | – | > 50 | – | – | > 50 | – | 28.2 | 25.1 | – | – | – | – | – | – | – | –
15 | CNC(=O)c1cc(Oc2ccc(NC(=O)Nc3ccc(Cl)c(C(F)(F)F)c3)cc2)ccn1 [SORAFENIB] | 4.77 | – | 21.1 | – | – | 10.4 | – | 24.7 | 8.83 | – | – | – | – | – | – | – | –
16 | CC(C)=CCC/C(C)=C/CC/C(C)=C/CSc1ccccc1C(=O)N[C@@H](Cc1ccccc1)C(=O)OCCOCCOc1no[n+]([O-])c1S(=O)(=O)c1ccccc1 | > 50 | – | > 50 | – | – | > 50 | – | > 50 | > 50 | – | – | – | – | – | – | – | –
17 | O=S(=O)(c1ccccc1)c1c(OCCCCO)no[n+]1[O-] | 9.87 | – | – | – | – | – | – | – | – | – | – | – | – | – | – | – | –
18 | CC(C)=CCC/C(C)=C/CC/C(C)=C/CSc1ccccc1C(=O)N[C@@H](Cc1ccccc1)C(=O)OCC#CCOc1no[n+]([O-])c1S(=O)(=O)c1ccccc1 | > 50 | – | > 50 | – | – | > 50 | – | > 50 | > 50 | – | – | – | – | – | – | – | –
19 | CC(C)=CCC/C(C)=C/CC/C(C)=C/CSc1ccccc1C(=O)NCC(=O)OC(C)CCOc1no[n+]([O-])c1S(=O)(=O)c1ccccc1 (stereo not drawn) | 7.26 | – | 15.3 | – | – | 11.9 | – | 10.8 | 9.11 | – | – | – | – | – | – | – | –
20 | CC(C)=CCC/C(C)=C/CC/C(C)=C/CSc1ccccc1C(=O)N[C@@H](C)C(=O)OC(C)CCOc1no[n+]([O-])c1S(=O)(=O)c1ccccc1 (stereo partly drawn) | 5.05 | – | 20.4 | – | – | > 50 | – | 15.3 | 11.1 | – | – | – | – | – | – | – | –
21 | CC(C)=CCC/C(C)=C/CC/C(C)=C/CSc1ccccc1C(=O)N[C@@H](Cc1ccccc1)C(=O)OCCCCOc1no[n+]([O-])c1S(=O)(=O)c1ccccc1 | > 50 | – | > 50 | – | – | > 50 | – | > 50 | > 50 | – | – | – | – | – | – | – | –
